Data reported in paper PMC9924909 (Brain, 2022).
Entries after “also recorded” stand apart in the source; their conditions may differ.

What was measured:
adults with GD3 [1] = test: Ataxia, Scale for Assessment and Rating of Ataxia; type: in vivo, human
adults with GD3 [2] = test: Safety and tolerability, LEAP trial; type: in vivo, human; settings: 1 year, 11 patients
How it was run: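 Open-label, single-arm study at six centres: 11 adults with GD3 took oral test compound 15 mg once daily with maintenance IV imiglucerase every 2 weeks (stable doses 38.5–125 U/kg). Safety and tolerability were assessed over 52 weeks. No pre-specified statistical testing.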

[3] = tested on: mouse models of neurological GD; settings: cited from earlier work
[4] = venglustat in combination with imiglucerase

CC(C)(NC(=O)O[C@@H]1CN2CCC1CC2)c1csc(-c2ccc(F)cc2)n1 [Venglustat]
total modified SARA score at Week 52, mean (adults with GD3 [1]; 11 patients, baseline mean 2.68, scale 0–32): 1.55
total modified SARA score, mean change from baseline (adults with GD3 [1]; Week 52, 95% CI: −2.06 to −0.21): −1.14 points
patients with slightly improved total modified SARA score (adults with GD3 [1]; baseline to Week 52, 11 patients): nine patients; also recorded: nine of 11
adverse event: acne (adults with GD3 [2]): two events in two patients
adverse event: back pain (adults with GD3 [2]): nine events in five patients
adverse event: diarrhoea (adults with GD3 [2]): two events in two patients
adverse event: headache (adults with GD3 [2]): ten events in six patients
adverse event: upper respiratory tract infection (adults with GD3 [2]): two events in two patients
adverse event: vomiting (adults with GD3 [2]): two events in two patients
severity of most adverse events (adults with GD3 [2]): mild or moderate, transient
deaths and serious adverse events (adults with GD3 [2]; venglustat 15 mg once daily in combination with imiglucerase): no deaths, serious adverse events; also recorded: no deaths or serious adverse events
discontinuation of study treatment (adults with GD3 [2]; [4]): no patient discontinued
patients with at least one adverse event (adults with GD3 [2]; [4]): 11
glycolipid accumulation in liver and brain [3]: reduced accumulation of gluco-series glycolipids in the liver and brain
median survival of treated mice ([3]; increased from 45 days): 60 days
increase in median survival ([3]; treated mice): 30%
